Results published in ChEMBL document CHEMBL3217642, “Mechanistic insight into inhibition of two-component system signaling” (Medchemcomm, 2013).
Calls of active or inactive are those of the source. The calls are words filed in the database; no cut-off is given here.

Experiments:
[1] = Inhibition of Thermotoga maritima histidine kinase HK853 autophosphorylation
How it was run: (§1)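 Purified HK853 (600 ng) in 50 mM Tris–HCl, 0.2 M KCl, 5 mM MgCl2, pH 7.8 preincubated 30 min with varied analogue concentrations (DMSO ≤5% v/v), then labeled with BODIPY-FL-ATPγS (2 μM final), 1 h RT in dark. Quenched with SDS loading buffer (unheated), resolved by SDS-PAGE, fluorescence band intensity integrated; gels then coomassie stained.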

Thermotoga maritima [2] = experiment: Displacement of BODIPY-FL-ATP-gamma-S from Thermotoga maritima histidine kinase HK853 at 1 mM to 600 uM; how it was run: as §1
[3] = Binding affinity to Thermotoga maritima histidine kinase HK853 by STD-NMR analysis
Thermotoga maritima [4] = experiment: Binding affinity to Thermotoga maritima histidine kinase HK853 by STD-NMR analysis in presence of ADP
Thermotoga maritima [5] = experiment: Induction of Thermotoga maritima histidine kinase HK853 aggregation up to 10 mM by gel based assay
How it was run: (§2)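 Purified HK853 (0.44 μM) in 20 mM HEPES pH 7.5, with or without 0.1% final Triton X-100, incubated with varied analogue concentrations (DMSO ≤5% v/v) 4 h RT. Read by native-PAGE with silver staining (band disappearance), and by SDS-PAGE after BS3 crosslinking (100-fold molar excess, 2 h RT, quenched with 20 mM ammonium bicarbonate) with silver staining.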

Thermotoga maritima [6] = experiment: Inhibition of Thermotoga maritima histidine kinase HK853 autophosphorylation up to 10 mM; how it was run: as §1
Thermotoga maritima [7] = experiment: Induction of Thermotoga maritima histidine kinase HK853 aggregation up to 1000 uM by gel based assay; how it was run: as §2
Thermotoga maritima [8] = experiment: Binding affinity to Thermotoga maritima histidine kinase HK853 D411A mutant by STD-NMR analysis
Thermotoga maritima [9] = experiment: Inhibition of Thermotoga maritima histidine kinase HK853 autophosphorylation at 10 mM; how it was run: as §1

IC50 [1] [µM] | inhibition (Thermotoga maritima [2]) | Structure (SMILES) | Kd [3] [µM] | further results
44 | – | C/C(=C/CC(C)(C)/C=C/C(=O)N[C@@H](Cc1c[nH]c2ccccc12)C(=O)O)CC/C=C(\C)Br | – | –
30 | – | CCCN(C(=O)/C(C#N)=C(/C)O)c1nc(-c2ccc(C(C)(C)C)cc2)cs1 | – | –

Further lines, the molecule ahead of its results:

Structure (SMILES) | IC50 [1] [µM] | inhibition (Thermotoga maritima [2]) | Kd [3] [µM] | further results
CCCCCCCCCCOc1ccc(CCNC(=N)N)cc1 | – | Active | – | –
CS(=O)(=O)c1ccc(CCNC(=N)N)cc1 | – | – | 580 | Activity (Thermotoga maritima [4]): inactive; Activity (Thermotoga maritima [5]): inactive; inhibition (Thermotoga maritima [6]): Active
N=C(N)NCCc1ccc(O)cc1 | – | – | 2410 | inhibition (Thermotoga maritima [7]): inactive; Activity (Thermotoga maritima [8]): inactive; inhibition (Thermotoga maritima [9]): inactive
CCCCCCCOc1ccc(CCNC(=N)N)cc1 | – | Active | – | –
